Results of several laboratories.
Each line is one published result; the experiments were not run side by side.
Target: Cannabinoid receptor 1 (CNR1, Homo sapiens, UniProt P21554)

For `CCCCC/C=C\C/C=C\C/C=C\C/C=C\CCCC(=O)NCCCl`, the Ki was 0.74 nM (ligand displacement; radioligand; cell membranes).
`CCCCCc1cc(O)c(C/C=C(\C)CCC2OC2(C)C)c(O)c1` (centres unmarked) gave a Ki of greater than 10000 nM (ligand displacement; radioligand; cell membranes).
`CCOC(=O)C(CC)(CCCSCCOCCOCCOCCOCCNC(=O)OC(C)(C)C)NC(=O)c1ccc(C2CC2)c(Cc2ccc(F)cc2)n1` (centres unmarked) gave a Ki of 731 nM (ligand displacement; radioligand; cell membranes).
With `CCCCCn1cc(C(=O)C2C(C)(C)C2(C)C)c2ccccc21` the EC50 was 98 nM (GTPγS binding; agonist; radiometric; cell membranes).
The EC50 of `N#Cc1c(Oc2cccc(OS(=O)(=O)CCCC(F)(F)F)c2)cccc1C(F)(F)F` is reported as 519 nM (calcium signal; agonist).
The Ki of `C=CCC(CC)(NC(=O)c1ccc(C2CC2)c(Cc2ccc(F)cc2)n1)C(=O)OCC` (centres unmarked) is reported as 2.9 nM (ligand displacement; radioligand; cell membranes).
`CCCc1cc(O)c2c(c1)OC(C)(C)c1ccc(C)cc1-2` gave a Ki of 565 nM (ligand displacement; radioligand; cell membranes).
With `CC/C(=C(\c1ccc(O)cc1)c1ccc(OCCN(C)C)cc1)c1ccccc1` the Kb was 1600 nM (cAMP; antagonist).
For `CC(C)C(NC(=O)c1nn(Cc2ccc(F)cc2)c2ccccc12)C(N)=O` (centres unmarked), the EC50 was 3.44 nM (calcium signal; agonist).
The Ki of `O=C(c1ccc2c(c1)c1ccccc1n2CCN1CCOCC1)c1cc2ccccc2[nH]1` is reported as 1200 nM (ligand displacement; radioligand; cell membranes).
`CCCCCc1cc(O)c(C/C=C(\C)CCC=C(C)C)c(O)c1C(=O)O` gave a Ki of 4530 nM (ligand displacement; radioligand; cell membranes).
With `CCOC(=O)[C@](CC)(CCC[S+]([O-])CCOCCOCCNC(=O)OC(C)(C)C)NC(=O)c1ccc(C2CC2)c(Cc2ccc(F)cc2)n1` (some centres unmarked) the Ki was 326 nM (ligand displacement; radioligand; cell membranes).
The Ki of `C=C(C)[C@@H]1CCC(C)=C[C@H]1c1c(O)cc(CCC)cc1O` is reported as 503 nM (ligand displacement; radioligand; cell membranes).
For `CCOC(=O)C(CC)(CCCSCCOCCOCCNc1ccc([N+](=O)[O-])c2nonc12)NC(=O)c1ccc(C2CC2)c(Cc2ccc(F)cc2)n1` (racemic), the EC50 was 600 nM (cAMP; agonist).
